We go through three compounds from article PMC3940870 (Nature, 2013).

The subject of assay [1] is P. falciparum schizonts (Dd2), reinvasion of RBCs. In words: Physical disruption/merozoite release assay. It is filed as cell-based, Plasmodium falciparum. The note with it: ~5×IC50 imidazopyrazine or 1 μM E-64.
The subject of assay [2] is P. berghei sporozoites expressing luciferase. The note with it: 2.5 mg/kg; stated as known, no reference given; cited from earlier work.
Assay [3] relates to P. falciparum NF54 gametocytes. Put plainly: Gametocyte viability assay. It is filed as cell-based. The note with it: Plasmodium falciparum, NF54, 72 h, read-out: IC50, gametocyte viability. Put shortly: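 NF54 stage III–V gametocytes came from cultures cleared of asexual parasites with 50 mM N-acetyl-D-glucosamine for 3 days, then purified on a discontinuous Percoll gradient. Viability was read by a modified pLDH assay with resazurin substrate after 72-hr exposure. The 9-point series (0.1 nM–1 μM, 0.5 log10 steps) ran in quadruplicate over 2 plates and 2 parasite batches. Controls were 1 μM DHA (MIN) and vehicle (MAX). IC50 came from four-parameter nonlinear regression.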

What is called pIC50 is −log10 of the IC50, conventionally taken in molar units.

Each structure is given as a SMILES string. pIC50: −log10 of the molar value.

`CC(C)C[C@H](NC(=O)[C@H]1O[C@@H]1C(=O)O)C(=O)NCCCCN=C(N)N` [E-64]: the “reinvasion parasitemia after mechanical rupture of treated schizonts” value in assay [1] is listed as 2–3%.

As to `O=C1C(O)=C([C@H]2CC[C@H](c3ccc(Cl)cc3)CC2)C(=O)c2ccccc21` [ATQ, atovaquone], the causal prophylactic protection in assay [2] is on record as 100%.

Turning to `C[C@H]1[C@@H](O)O[C@@H]2O[C@@]3(C)CC[C@H]4[C@H](C)CC[C@@H]1[C@@]24OO3` [DHA, dihydroartemisinin], the pIC50 in assay [3] was 7.80.
